Assay results from different studies.
Matrix: plasma

CCc1nc(C(N)=O)c(Nc2ccc(N3CCC(N4CCN(C)CC4)CC3)c(OC)c2)nc1NC1CCOCC1
AUC(0-t) (male Sprague-Dawley rat; oral; 10 mg/kg): 9290 ng·h/mL

CNCc1cc(-c2ccccc2F)n(S(=O)(=O)c2cccnc2)c1
AUC(0-t) (Sprague-Dawley rat; oral; 10 mg/kg): 643 ng·h/mL

C[C@H](Nc1ncnc2[nH]cnc12)c1cc2cccc(Cl)c2c(=O)n1-c1ccccc1
AUC(0-t) (male Wistar rat; oral; 25 mg/kg; single dose): 9340 ng·h/mL

COc1ccc2c(Cc3ccccc3F)c3n(c(=O)c2c1OC)CCc1cc2c(cc1-3)OCO2
AUC(0-t) (rat; intravenous; 5 mg/kg): 22700 ng·h/mL

N#Cc1ccc(Nc2nc(N)cc(Oc3c(F)cc(-c4ccc(C#N)cc4)cc3F)n2)cc1
AUC(0-t) (Sprague-Dawley rat; intravenous; 1 mg/kg): 302 ng·h/mL

Cc1nc(-c2cnc(NC(C)C)n(C)c2=O)ccc1Oc1ccnc(-c2cnn(C)c2)c1
AUC(0-t) (male Sprague-Dawley rat; intravenous; 1 mg/kg): 21500 ng·h/mL

CCc1cc(C(=O)NC)c2nccc(N3CCc4c(cc(Cn5ccnc5)cc4-c4cn(C)nc4C(F)(F)F)C3=O)c2c1
AUC(0-t) (male Sprague-Dawley rat; oral; 50 mg/kg; single dose): 11100 ng·h/mL

CCOC(=O)[C@@]12C[C@@H]1[C@@H](n1ccc3c(NC)nc(C#Cc4ccc(Cl)s4)nc31)[C@H](O)[C@@H]2O
AUC(0-t) (male Sprague-Dawley rat; oral; 3 mg/kg): 170 ng·h/mL

O=C(Nc1cc(F)c(F)c(F)c1)c1ccc(F)c(S(=O)(=O)NCc2cccc(B(O)O)c2)c1
AUC(0-t) (male Sprague-Dawley rat; oral; 20 mg/kg): 34.3 ng·h/mL

C=CC(=O)N1CC2CC(n3nc(-c4ccc(C(=O)Nc5ccccn5)cc4)c4c(N)ncnc43)CC2C1 (stereo not shown)
AUC(0-t) (male Wistar rat; oral; 30 mg/kg): 4720 ng·h/mL

CCc1cc(OC)c2nccc(N3CCc4c(cc(Cn5ccnc5)cc4-c4cn(C)nc4C(F)(F)F)C3=O)c2c1
AUC(0-t) (male Sprague-Dawley rat; intravenous; 3 mg/kg): 952 ng·h/mL

Cc1c(-c2ccccc2)cccc1N1C(=O)c2cc(CN[C@H](C(=O)O)C(C)O)c(OCc3cccc(C#N)c3)cc2C1=O (stereo partly shown)
AUC(0-t) (Sprague-Dawley rat; oral; 50 mg/kg): 75 ng·h/mL

COc1nc(-c2cc(C)c(N[C@@H](C)c3cc(F)cc(F)c3)nn2)ccc1-n1cnc(C)c1
AUC(0-t) (male Sprague-Dawley rat; oral; 5 mg/kg; single dose): 31900 ng·h/mL
